Measured values gathered from unrelated publications.
Target: Mitogen-activated protein kinase kinase kinase 2 (MAP3K2, Homo sapiens, UniProt Q9Y2U5)
One construct used (Q9Y2U5 1-619): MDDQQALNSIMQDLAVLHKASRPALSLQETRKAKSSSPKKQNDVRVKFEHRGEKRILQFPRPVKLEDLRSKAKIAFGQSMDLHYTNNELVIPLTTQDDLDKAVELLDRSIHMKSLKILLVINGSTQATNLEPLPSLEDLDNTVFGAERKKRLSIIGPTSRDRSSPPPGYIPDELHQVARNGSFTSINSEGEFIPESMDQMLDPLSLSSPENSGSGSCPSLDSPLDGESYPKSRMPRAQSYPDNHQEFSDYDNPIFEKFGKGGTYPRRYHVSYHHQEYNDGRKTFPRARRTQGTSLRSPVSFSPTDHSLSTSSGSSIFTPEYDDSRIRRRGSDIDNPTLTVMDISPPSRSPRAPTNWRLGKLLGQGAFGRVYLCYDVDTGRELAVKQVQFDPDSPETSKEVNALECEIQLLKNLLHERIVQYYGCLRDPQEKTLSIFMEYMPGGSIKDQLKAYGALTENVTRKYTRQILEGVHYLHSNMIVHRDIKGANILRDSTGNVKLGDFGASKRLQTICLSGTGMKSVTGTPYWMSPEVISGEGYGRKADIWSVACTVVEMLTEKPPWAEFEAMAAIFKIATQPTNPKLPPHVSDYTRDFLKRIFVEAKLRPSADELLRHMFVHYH

O=C1NC(=O)c2cc(Nc3ccc(F)cc3)c(Nc3ccc(F)cc3)cc21 gave a remaining signal of 94.8% (cell-free assay; 0.5 µM).
For O=C(NCc1ncc(C(F)(F)F)cc1Cl)c1ccc2c(c1)C1(CCS(=O)(=O)CC1)[C@H](C1CC1)N2S(=O)(=O)c1ccc(F)cc1, the remaining binding was 66% (cell-free assay, competition with immobilised ligand; 1 µM).
CC(C)(C)c1nc2c(s1)c1nc(N)ncc1c1ccc(NS(=O)(=O)c3c(F)cccc3F)c(F)c12 has a remaining activity of 83% (enzyme activity, inhibitor, radiometric; 1 µM).
For COc1cc(Cl)c(C(=O)N[C@@H](CN[C@H]2CC[C@@H](N)CC2)Cc2ccc(C#N)cc2)cc1-c1ccc(CN[C@H](C)c2ccc(C)cc2)o1, the remaining activity was 110% (enzyme activity, inhibitor; 1 µM).
For Cc1ccc(C(=O)Nc2ccc(CN3CCN(C)CC3)c(C(F)(F)F)c2)cc1C#Cc1cnc2cccnn12, the remaining activity was 55% (enzyme activity, inhibitor; 23.5 nM).
With CS(=O)(=O)N1CCCC(NC(=O)[C@H](CCC2CCCCC2)NC(=O)c2ccc(CNc3ncnc4c3nnn4-c3ccccc3)cc2)C1 (some centres unmarked) the remaining binding was 100% (cell-free assay, competition with immobilised ligand; 0.1 µM).
O=C(Nc1cnn(-c2csc(C(=O)NC3COC3)c2)c1)Nc1c(F)cccc1Cl gave a remaining activity of 80.1% (enzyme activity, inhibitor; 5 µM).
CCN1CCN(Cc2ccc(NC(=O)c3ccc(C)c(Oc4ccnc5[nH]ccc45)c3)cc2C(F)(F)F)CC1 gave an inhibition of -39% (target engagement in cells, inhibitor, chemoproteomics; Huh-7; 1 µM).
O=C(Nc1cnn(-c2csc(C(=O)NC3COC3)c2)c1)Nc1ccccc1Cl has a remaining activity of 110% (enzyme activity, inhibitor; 5 µM).
O=c1nc(-c2ccccn2)sc2ccccc12 has a remaining binding of 92% (binding, competition with immobilised ligand; 1 µM).
With O=C1Nc2ccc(Cl)cc2C1=Cc1cc(Cl)c(O)c(Cl)c1 the remaining signal was 95.7% (cell-free assay; 0.5 µM).
The remaining activity of CC(C)(O)[C@H]1CC[C@H](Nc2ccc3ncc(-c4cccc(C(F)(F)F)c4)n3n2)CC1 is reported as 95.8% (enzyme activity, inhibitor; 1 µM).
CCN(CC)CCNC(=O)c1c(C)[nH]c(/C=C2\C(=O)Nc3ccc(F)cc32)c1C has a remaining signal of 51.9% (cell-free assay; 0.5 µM).
Cc1cc(C)c(-n2ccn3nc(-c4cccnc4)cc23)cc1NC(=O)c1cc(C#N)cc(S(F)(F)(F)(F)F)c1 gave a remaining binding of 86.4% (cell-free assay, competition with immobilised ligand; 0.1 µM).
